DNMT1 inh – DNMT1 (human) enzyme inhibition | P26358 | DNMT1 molecular beacon, Hinp1I cleavage, fluorescence | inhibition (reported as % activation of signal), % at 10 µM | 360,000 compounds, 0.83% hits | AID 588458; in the data active = inhibition above about 50%
LMPTP block – blocks human LMPTP phosphatase; P24666; recombinant LMPTP-A, OMFP fluorogenic substrate, fluorescence intensity; inhibition, % at 20 µM; 360,000 compounds, 0.22% hits;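 active = compounds that cut the enzyme signal by at least half of the control window in the single-dose screen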;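 also: plate controls were DMSO wells with enzyme plus substrate for no effect and substrate without enzyme for full effect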
Target sequence (P24666 whole entry, looked up): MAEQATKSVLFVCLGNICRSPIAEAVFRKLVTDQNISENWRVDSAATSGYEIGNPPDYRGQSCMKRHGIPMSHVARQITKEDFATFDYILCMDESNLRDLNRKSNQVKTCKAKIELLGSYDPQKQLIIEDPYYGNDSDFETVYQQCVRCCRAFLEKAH
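Assay system: LMPTP-A phosphatase enzyme | Input: 0.625 nM enzyme | Also added: Fluorogenic phosphatase substrate OMFP at 400 µM final | Compound dosing: One test concentration per compound, 20 µM, with 3% DMSO overall | Schedule: 50 min enzyme reaction at room temperature, protected from light | Signal: Fluorescence intensity | Benchmarks: no-enzyme and uninhibited controls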
Scp1 inh – inhibitors of human Scp-1 phosphatase; Q9GZU7; Recombinant Scp1, phosphopeptide, malachite green phosphate absorbance; inhibition, % at 20 µM; 340,000 compounds, 0.88% hits; AID 493091;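 active = inhibition above about 50% at 20 µM, limit read from the data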;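 also: plate controls were DMSO wells with enzyme for no effect and wells lacking enzyme for full effect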
Target sequence (Q9GZU7 76-261 limits assumed): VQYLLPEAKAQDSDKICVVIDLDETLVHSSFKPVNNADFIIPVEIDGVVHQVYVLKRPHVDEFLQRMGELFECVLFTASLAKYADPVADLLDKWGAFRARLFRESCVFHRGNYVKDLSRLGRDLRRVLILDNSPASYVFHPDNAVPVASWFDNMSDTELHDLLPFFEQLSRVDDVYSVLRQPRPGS
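System: SCP-1 catalytic domain; Reagent: Phospho 17-mer peptide substrate; Doses: one concentration, 20 µM, with 1.0% DMSO; Incubation: 45 min room-temperature reaction, 5 min colour, 30 min stabiliser; Signal: Phosphate-binding colour reagent, absorbance read at 630 nm.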
NadD block – blocks S. aureus nicotinate mononucleotide adenylyltransferase | purified NadD enzyme, colorimetric absorbance read-out | inhibition, % at 20 µM | 360,000 compounds, 0.78% hits; in the data active = inhibition above about 26%
SUMO1 PPI mod – alters human SUMO1 binding to SIM partners; P63165; SUMO1 binding to a labelled peptide, TR-FRET, 1 h; inhibition, % at 20 µM; 360,000 compounds, 0.33% hits; AID 602429; in the data active = inhibition above about 37%
Target sequence (P63165 whole entry, looked up): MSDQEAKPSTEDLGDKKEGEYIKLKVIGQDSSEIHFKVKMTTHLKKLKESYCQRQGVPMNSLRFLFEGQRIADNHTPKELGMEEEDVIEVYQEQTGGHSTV
STEP inh – blocks human striatal-enriched tyrosine phosphatase. 360,000 compounds, 0.25% hits. AID 588621. inhibition, % at 20 µM. P54829. recombinant STEP, OMFP fluorogenic substrate, fluorescence;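 active = inhibition at 20 µM, scaled per plate between control wells, above about 37%, limit read from the data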;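 also: 0% = DMSO with enzyme and substrate and 100% = substrate only without enzyme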
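Measure: Control-normalized % inhibition with plate pattern correction | Test system: STEP phosphatase, cell-free reaction | Medium: pH 6.0 Bis-Tris with DTT and Tween 20 | Technique: Fluorescence, 480/540 nm | Times: Reaction 20 min, ambient temperature | Doses: Single compound dose of 20 µM, 1% DMSO final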
DNMT1 interf DR – counter-screen for DNMT1 inhibitors: spectral interference, dose response. molecular beacon fluorescence. shares compounds with DNMT1 inh. IC50, µM. 200 tested, under 10 active; call rule not given here
DNMT1 inh conf – confirmation of human DNMT1 inhibitors; 2,300 compounds, 8% hits; AID 602385; inhibition, % at 10 µM; DNMT1 molecular beacon HinP1I cleavage, fluorescence; shares compounds with DNMT1 inh;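 active = average inhibition of at least 30% in the single-concentration confirmation test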
Beacon interf – shows spectral interference in the DNMT1 beacon assay | shares compounds with DNMT1 inh | DNMT1 molecular beacon spectral interference counterscreen, fluorescence 485/520 | activation (fluorescence interference), % at 10 µM | 2,300 compounds, 1% hits;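 active = activation of at least 30% at 10 µM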;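 also: DNMT1 catalytic domain with a HinP1I cleavage step and a FAM/dabcyl DNA beacon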
* marks the source's active call; other numbers are inactive results; / = no result shown. An excerpt weighted towards active compounds, which were near 2.4% of everything screened.

SMILES	DNMT1 inh	LMPTP block	Scp1 inh	NadD block	SUMO1 PPI mod	STEP inh	DNMT1 inh conf	Beacon interf	others
O=C1c2ccccc2C(=O)c2c(NCCCN(CCO)CCO)cccc21	46	7	-4	-4	-23	5	/	/
O=C(N/N=C/c1ccccc1)c1c(O)c2ccccc2[nH]c1=O	1	-1	-10	8	-2	0	/	/
Cc1ccc(-n2cccc2/C=C2/C(=N)N3C(=NC2=O)SN=C3S(C)(=O)=O)cc1Cl	84*	12	38	25	13	11	37*	-3	DNMT1 interf DR=>99
CCn1c(N2CCN(CC(=O)c3c(C)n(C)c4ccccc34)CC2)nc2c1c(=O)[nH]c(=O)n2C	-1	-2	38	8	-1	-3	/	/
CCOC(=O)N1CCN(S(=O)(=O)c2ccc(C(=O)Nc3nnc(CSC)o3)cc2)CC1	-4	1	-9	8	-1	2	/	/
COC(=O)CN1C(=O)[C@H]2[C@@H](c3ccc(C)o3)N3C(=O)CN(CCO)C(=O)[C@@]3(C)[C@H]2C1=O	103*	-1	0	-3	10	-2	2	4
O=c1cc(CCl)nc2sc3ccccc3n12	62*	14	46	4	7	9	3	-2
O=C(C=Cc1ccco1)c1cc(Cl)ccc1O	15	0	-8	-1	-4	0	/	/
CCCCn1c(N)c(N(CCC(C)C)C(=O)c2ccc(-c3ccc([N+](=O)[O-])cc3)o2)c(=O)[nH]c1=O	84*	-4	-7	16	-9	2	0	7
COCCNCC(=O)Nc1ccc(C)c(S(=O)(=O)N2CCCCC2)c1	-1	0	-10	-1	0	-1	/	/
COc1ccc2nc3oc(C(=O)Nc4ccc(OC)c(OC)c4)cc3cc2c1	-6	-2	-10	-6	-1	0	/	/
O=C(CCN1C(=O)/C(=C\c2cccs2)SC1=S)Nc1nccs1	3	1	-9	12	-5	4	/	/
COc1ccc(NC(=O)c2cccs2)cc1	1	1	4	1	-1	1	/	/
CC(=O)c1ccc(C(=O)Nc2sc3c(c2C(N)=O)CCN(Cc2ccccc2)C3)cc1	84*	2	/	6	-6	-13	10	3
C=CCn1c(SCC(=O)c2ccccc2)nnc1-c1ccc2c(c1)OCO2	1	1	11	2	0	-15	/	/
CCC(C(=O)Nc1ccc2c(c1)OCCO2)n1c(=O)[nH]c2ccccc2c1=O (stereo unspecified)	1	-1	-5	5	-1	0	/	/
Cc1cc(C)n2c(SCC(=O)N(C)C3CCCCC3)nnc2n1	-4	0	-6	0	0	-2	/	/
CCc1c(Cl)nc(N)nc1Nc1ccccc1C	75*	0	-10	1	-1	-3	1	2
COc1cc(OC)cc(C(=O)NC(C(=O)OCn2nnc3ccccc3c2=O)C(C)C)c1 (stereo unspecified)	87*	-1	-5	-2	-4	0	5	3
COc1ccc(CNC(=O)COC(=O)CN2C(=O)C3CCCCC3C2=O)cc1 (stereo unspecified)	-4	-1	/	-1	0	-1	/	/
Cc1ccc(C2C(C#N)=C(N)N(N(C)C)C3=C2C(=O)CCC3)cc1 (stereo unspecified)	79*	0	-17	2	2	-2	2	2
C=CCn1c(SCC(=O)c2[nH]c(C)c(C(=O)OCC)c2C)nc2scc(-c3ccccc3)c2c1=O	57*	1	-10	-3	-4	4	1	2
CCN(CC)CCNc1nc2cc(OC)c(OC)cc2c2nc(-c3ccccc3)nn12	67*	4	-7	-8	12	4	26	-4	DNMT1 interf DR=>99
O=C(Nc1cccnc1)c1ccc2nc(-c3ccccc3)c(-c3ccccc3)nc2c1	-1	1	-5	3	-13	-3	/	/

Screening results (PubChem BioAssay)
